ChEMBL document CHEMBL3352352, “Structure-Based Drug Design of Novel, Potent, and Selective Azabenzimidazoles (ABI) as ATR Inhibitors” (ACS Med Chem Lett, 2015)
Values after ≈ are worked out from the molar mass of the structure shown. Active and inactive are the calls of the source. The rule behind the calls is not given here.

Key:
[1] = target: Serine/threonine-protein kinase ATR (Homo sapiens, UniProt Q13535); experiment: Inhibition of human ATR using ATP substrate measured after 3 hrs
[2] = target: T1, Phosphatidylinositol 4,5-bisphosphate 3-kinase catalytic subunit alpha isoform (Homo sapiens, UniProt P42336); experiment: Inhibition of PI3Kalpha (unknown origin)
[3] = Solubility of the compound in PBS buffer at pH 7 by shake flask equilibrium solubility assay
[4] = Apparent permeability from basolateral to apical side in human Caco2 cells at 10 uM and pH 7.4; details: Caco-2, pH 7.4
[5] = target: T2, Cytochrome P450 2D6 (Homo sapiens, UniProt P10635); experiment: Inhibition of CYP2D6 (unknown origin); assay type: ADME
[6] = target: T3, Serine-protein kinase ATM (Homo sapiens, UniProt Q13315); experiment: Inhibition of ATM (unknown origin) at 2 uM
[7] = target: T4, Cytochrome P450 2C9 (Homo sapiens, UniProt P11712); experiment: Inhibition of CYP2C9 (unknown origin); assay type: ADME
[8] = target: T5, DNA-dependent protein kinase catalytic subunit (Homo sapiens, UniProt P78527); experiment: Inhibition of DNAPK (unknown origin) at 10 uM
[9] = target: Cytochrome P450 3A4 (Homo sapiens, UniProt P08684); experiment: Inhibition of CYP3A4 (unknown origin); assay type: ADME
[10] = target: T2, Cytochrome P450 2D6; experiment: Time dependent inhibition of CYP2D6 in human liver microsomes; assay type: ADME; details: TDE = time-dependent effect
[11] = target: T6, Cytochrome P450 1A2 (Homo sapiens, UniProt P05177); experiment: Time dependent inhibition of CYP1A2 in human liver microsomes; assay type: ADME; details: TDE = time-dependent effect
T6 sequence (P05177 whole entry): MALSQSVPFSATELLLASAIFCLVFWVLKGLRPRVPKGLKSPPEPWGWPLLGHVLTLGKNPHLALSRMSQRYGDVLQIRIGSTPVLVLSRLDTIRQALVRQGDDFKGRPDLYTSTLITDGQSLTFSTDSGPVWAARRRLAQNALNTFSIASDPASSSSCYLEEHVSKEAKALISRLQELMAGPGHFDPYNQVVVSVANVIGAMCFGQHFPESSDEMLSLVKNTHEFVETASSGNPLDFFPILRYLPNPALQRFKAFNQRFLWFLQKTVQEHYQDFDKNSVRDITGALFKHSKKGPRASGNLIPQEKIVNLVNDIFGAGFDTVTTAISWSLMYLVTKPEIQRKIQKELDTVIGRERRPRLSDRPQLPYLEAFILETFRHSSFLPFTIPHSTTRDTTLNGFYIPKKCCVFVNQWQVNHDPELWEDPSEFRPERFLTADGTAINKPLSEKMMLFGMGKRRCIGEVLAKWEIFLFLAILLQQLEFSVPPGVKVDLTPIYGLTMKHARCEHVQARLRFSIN

[12] = target: T1, Phosphatidylinositol 4,5-bisphosphate 3-kinase catalytic subunit alpha isoform; experiment: Inhibition of PI3Kalpha (unknown origin) at <8 uM
[13] = target: Phosphatidylinositol 4,5-bisphosphate 3-kinase catalytic subunit beta isoform (Homo sapiens) (UniProt P42338); experiment: Inhibition of PI3Kbeta (unknown origin) at <8 uM
[14] = target: T7, Phosphatidylinositol 4,5-bisphosphate 3-kinase catalytic subunit delta isoform (Homo sapiens) (UniProt O00329); experiment: Inhibition of PI3Kdelta (unknown origin) at <8 uM
T7 sequence (whole entry): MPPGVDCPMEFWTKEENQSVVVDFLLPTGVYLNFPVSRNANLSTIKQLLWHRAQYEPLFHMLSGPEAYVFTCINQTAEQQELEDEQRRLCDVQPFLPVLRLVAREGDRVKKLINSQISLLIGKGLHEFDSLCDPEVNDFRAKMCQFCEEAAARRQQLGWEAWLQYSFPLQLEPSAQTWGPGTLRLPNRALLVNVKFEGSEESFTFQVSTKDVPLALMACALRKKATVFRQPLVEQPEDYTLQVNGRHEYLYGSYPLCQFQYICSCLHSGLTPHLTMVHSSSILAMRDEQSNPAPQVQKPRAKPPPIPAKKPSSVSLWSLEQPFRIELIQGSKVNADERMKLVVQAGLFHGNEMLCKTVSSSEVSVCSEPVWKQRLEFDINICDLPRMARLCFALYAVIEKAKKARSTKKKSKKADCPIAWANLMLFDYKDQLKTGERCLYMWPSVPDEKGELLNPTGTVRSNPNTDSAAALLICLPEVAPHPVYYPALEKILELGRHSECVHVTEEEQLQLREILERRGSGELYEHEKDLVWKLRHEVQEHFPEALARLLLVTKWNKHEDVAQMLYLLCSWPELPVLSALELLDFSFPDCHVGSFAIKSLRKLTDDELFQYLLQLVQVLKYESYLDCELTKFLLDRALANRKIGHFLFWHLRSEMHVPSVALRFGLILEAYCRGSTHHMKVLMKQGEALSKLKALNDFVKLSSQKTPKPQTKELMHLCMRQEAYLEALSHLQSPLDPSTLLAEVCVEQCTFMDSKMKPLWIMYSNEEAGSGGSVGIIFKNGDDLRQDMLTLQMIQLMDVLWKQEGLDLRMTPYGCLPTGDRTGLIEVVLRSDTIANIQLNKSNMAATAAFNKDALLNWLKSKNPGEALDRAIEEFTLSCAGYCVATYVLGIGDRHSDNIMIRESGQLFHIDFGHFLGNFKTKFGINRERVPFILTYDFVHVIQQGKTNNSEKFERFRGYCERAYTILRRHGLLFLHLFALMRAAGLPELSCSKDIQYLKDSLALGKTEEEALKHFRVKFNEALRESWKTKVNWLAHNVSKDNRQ

[15] = target: T6, Cytochrome P450 1A2; experiment: Inhibition of CYP1A2 (unknown origin); assay type: ADME
[16] = target: Serine/threonine-protein kinase mTOR (Homo sapiens, UniProt P42345); experiment: Inhibition of mTOR (unknown origin)
[17] = target: T4, Cytochrome P450 2C9; experiment: Time dependent inhibition of CYP2C9 in human liver microsomes; assay type: ADME; details: TDE = time-dependent effect
[18] = Apparent permeability from apical to basolateral side in human Caco2 cells at 10 uM and pH 7.4; details: Caco-2, pH 7.4
[19] = Clearance in Sprague-Dawley rat at 2.5 mg/kg, iv and 5 mg/kg, po; assay type: ADME, organism-based; details: in vivo
[20] = target: T8, Serine/threonine-protein kinase Chk1 (Homo sapiens, UniProt O14757); experiment: Inhibition of full-length Chk1 in HeLa S3 cells assessed as phosphorylation at Ser345 after 4 hrs; assay type: cell-based
T8 sequence (O14757 whole entry): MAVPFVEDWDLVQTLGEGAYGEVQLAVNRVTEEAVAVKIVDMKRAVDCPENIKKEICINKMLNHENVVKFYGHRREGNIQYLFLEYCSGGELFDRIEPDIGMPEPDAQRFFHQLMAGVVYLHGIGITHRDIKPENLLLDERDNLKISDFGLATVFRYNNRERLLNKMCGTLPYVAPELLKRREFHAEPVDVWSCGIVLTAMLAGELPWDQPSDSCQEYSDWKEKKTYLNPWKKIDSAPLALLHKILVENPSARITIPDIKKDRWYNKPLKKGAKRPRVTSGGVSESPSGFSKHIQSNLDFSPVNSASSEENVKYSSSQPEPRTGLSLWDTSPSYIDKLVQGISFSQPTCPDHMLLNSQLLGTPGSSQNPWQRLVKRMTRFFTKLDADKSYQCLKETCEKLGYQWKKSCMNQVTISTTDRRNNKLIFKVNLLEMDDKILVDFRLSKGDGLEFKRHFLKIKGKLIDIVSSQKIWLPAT
How it was run: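 HeLa S3 cells exposed to 1 µM gemcitabine together with test compound for 4 hr; read-out is Ser345-phosphorylated Chk1.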

[21] = target: Phosphatidylinositol 4,5-bisphosphate 3-kinase catalytic subunit gamma isoform (Homo sapiens) (UniProt P48736); experiment: Inhibition of PI3Kgamma (unknown origin) at <8 uM
[22] = Oral bioavailability in Sprague-Dawley rat at 5 mg/kg; assay type: ADME, organism-based; details: in vivo
[23] = Volume of distribution at steady state in Sprague-Dawley rat at 2.5 mg/kg, iv and 5 mg/kg, po; assay type: ADME, organism-based; details: in vivo, read-out: Vdss
[24] = target: T3, Serine-protein kinase ATM; experiment: Inhibition of ATM (unknown origin)
[25] = target: Voltage-gated inwardly rectifying potassium channel KCNH2 (Homo sapiens, UniProt Q12809); experiment: Inhibition of human ERG channel by dofetilide binding assay
[26] = target: T5, DNA-dependent protein kinase catalytic subunit; experiment: Inhibition of DNAPK (unknown origin)
[27] = Growth inhibition of human HT144 cells after 72 hrs by Cell Titer Glow assay; assay type: functional, cell-based; details: HT-144, 72 h
How it was run: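 Cell Titer Glo viability read-out after 72 hr continuous compound exposure.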

[28] = Half life in Sprague-Dawley rat at 2.5 mg/kg, iv and 2.5 mg/kg, po; details: in vivo
[29] = Intrinsic clearance in mouse liver microsomes; assay type: ADME; details: read-out: CLH
How it was run: (§1)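 Liver microsomes from mouse, rat or human; intrinsic clearance scaled to hepatic blood flow.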

[30] = Intrinsic clearance in human liver microsomes; assay type: ADME; details: read-out: CLH; how it was run: as §1
[31] = Intrinsic clearance in rat liver microsomes; assay type: ADME; details: read-out: CLH; how it was run: as §1

T2 sequence (P10635 whole entry): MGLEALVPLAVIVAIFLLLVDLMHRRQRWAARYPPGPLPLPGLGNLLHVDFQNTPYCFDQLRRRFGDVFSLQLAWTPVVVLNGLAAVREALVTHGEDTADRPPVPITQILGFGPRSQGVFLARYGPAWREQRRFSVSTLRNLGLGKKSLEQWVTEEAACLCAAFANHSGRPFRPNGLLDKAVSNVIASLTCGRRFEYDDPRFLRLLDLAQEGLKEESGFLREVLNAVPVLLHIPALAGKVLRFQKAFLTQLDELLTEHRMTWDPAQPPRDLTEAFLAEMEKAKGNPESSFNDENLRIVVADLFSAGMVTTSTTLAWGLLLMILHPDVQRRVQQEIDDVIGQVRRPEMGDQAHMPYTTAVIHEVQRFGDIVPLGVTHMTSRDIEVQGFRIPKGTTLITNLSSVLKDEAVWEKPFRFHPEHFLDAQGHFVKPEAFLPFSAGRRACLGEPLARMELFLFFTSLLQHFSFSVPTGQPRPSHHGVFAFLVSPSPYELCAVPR
T1 sequence (P42336 whole entry, canonical isoform): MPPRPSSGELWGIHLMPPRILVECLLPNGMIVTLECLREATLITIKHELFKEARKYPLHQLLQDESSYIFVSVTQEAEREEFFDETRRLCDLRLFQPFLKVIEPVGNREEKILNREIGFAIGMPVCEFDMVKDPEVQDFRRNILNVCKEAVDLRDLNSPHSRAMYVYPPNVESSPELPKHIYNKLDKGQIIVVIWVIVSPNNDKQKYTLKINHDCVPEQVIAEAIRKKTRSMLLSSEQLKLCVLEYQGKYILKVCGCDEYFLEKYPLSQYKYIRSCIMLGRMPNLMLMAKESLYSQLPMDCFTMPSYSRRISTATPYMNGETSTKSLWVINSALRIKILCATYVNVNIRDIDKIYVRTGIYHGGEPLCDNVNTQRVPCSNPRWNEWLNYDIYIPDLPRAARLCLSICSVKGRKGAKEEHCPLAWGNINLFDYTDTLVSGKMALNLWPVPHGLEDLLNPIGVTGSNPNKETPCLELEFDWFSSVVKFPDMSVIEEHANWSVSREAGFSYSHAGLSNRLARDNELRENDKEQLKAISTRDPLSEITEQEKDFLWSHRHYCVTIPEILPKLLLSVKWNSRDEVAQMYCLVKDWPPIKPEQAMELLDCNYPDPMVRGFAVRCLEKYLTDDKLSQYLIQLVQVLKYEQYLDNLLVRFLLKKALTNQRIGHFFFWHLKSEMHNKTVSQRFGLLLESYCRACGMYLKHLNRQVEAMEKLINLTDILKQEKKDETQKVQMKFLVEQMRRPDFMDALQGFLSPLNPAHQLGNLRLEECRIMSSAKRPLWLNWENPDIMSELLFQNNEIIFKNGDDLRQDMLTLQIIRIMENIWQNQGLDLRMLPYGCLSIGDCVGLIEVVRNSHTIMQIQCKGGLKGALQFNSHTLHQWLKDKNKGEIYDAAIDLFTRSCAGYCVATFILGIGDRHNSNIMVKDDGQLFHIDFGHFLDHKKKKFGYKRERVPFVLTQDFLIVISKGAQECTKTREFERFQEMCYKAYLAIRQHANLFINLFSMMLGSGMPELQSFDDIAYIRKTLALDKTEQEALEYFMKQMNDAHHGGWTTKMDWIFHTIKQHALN
T4 sequence (P11712 whole entry): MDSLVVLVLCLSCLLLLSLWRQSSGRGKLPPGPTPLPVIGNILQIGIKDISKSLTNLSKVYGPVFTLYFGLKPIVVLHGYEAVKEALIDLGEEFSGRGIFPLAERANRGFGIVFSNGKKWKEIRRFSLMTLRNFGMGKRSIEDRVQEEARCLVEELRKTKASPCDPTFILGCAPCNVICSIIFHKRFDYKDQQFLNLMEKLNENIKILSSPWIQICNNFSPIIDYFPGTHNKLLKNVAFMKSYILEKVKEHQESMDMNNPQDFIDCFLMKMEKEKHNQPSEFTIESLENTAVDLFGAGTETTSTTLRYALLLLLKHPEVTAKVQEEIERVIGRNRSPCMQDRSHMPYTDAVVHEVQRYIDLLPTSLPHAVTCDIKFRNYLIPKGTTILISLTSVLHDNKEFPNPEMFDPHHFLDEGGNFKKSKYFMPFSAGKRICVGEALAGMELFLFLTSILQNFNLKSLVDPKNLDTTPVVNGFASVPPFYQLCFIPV
Chain of Serine/threonine-protein kinase ATR (Q13535 whole entry, canonical isoform): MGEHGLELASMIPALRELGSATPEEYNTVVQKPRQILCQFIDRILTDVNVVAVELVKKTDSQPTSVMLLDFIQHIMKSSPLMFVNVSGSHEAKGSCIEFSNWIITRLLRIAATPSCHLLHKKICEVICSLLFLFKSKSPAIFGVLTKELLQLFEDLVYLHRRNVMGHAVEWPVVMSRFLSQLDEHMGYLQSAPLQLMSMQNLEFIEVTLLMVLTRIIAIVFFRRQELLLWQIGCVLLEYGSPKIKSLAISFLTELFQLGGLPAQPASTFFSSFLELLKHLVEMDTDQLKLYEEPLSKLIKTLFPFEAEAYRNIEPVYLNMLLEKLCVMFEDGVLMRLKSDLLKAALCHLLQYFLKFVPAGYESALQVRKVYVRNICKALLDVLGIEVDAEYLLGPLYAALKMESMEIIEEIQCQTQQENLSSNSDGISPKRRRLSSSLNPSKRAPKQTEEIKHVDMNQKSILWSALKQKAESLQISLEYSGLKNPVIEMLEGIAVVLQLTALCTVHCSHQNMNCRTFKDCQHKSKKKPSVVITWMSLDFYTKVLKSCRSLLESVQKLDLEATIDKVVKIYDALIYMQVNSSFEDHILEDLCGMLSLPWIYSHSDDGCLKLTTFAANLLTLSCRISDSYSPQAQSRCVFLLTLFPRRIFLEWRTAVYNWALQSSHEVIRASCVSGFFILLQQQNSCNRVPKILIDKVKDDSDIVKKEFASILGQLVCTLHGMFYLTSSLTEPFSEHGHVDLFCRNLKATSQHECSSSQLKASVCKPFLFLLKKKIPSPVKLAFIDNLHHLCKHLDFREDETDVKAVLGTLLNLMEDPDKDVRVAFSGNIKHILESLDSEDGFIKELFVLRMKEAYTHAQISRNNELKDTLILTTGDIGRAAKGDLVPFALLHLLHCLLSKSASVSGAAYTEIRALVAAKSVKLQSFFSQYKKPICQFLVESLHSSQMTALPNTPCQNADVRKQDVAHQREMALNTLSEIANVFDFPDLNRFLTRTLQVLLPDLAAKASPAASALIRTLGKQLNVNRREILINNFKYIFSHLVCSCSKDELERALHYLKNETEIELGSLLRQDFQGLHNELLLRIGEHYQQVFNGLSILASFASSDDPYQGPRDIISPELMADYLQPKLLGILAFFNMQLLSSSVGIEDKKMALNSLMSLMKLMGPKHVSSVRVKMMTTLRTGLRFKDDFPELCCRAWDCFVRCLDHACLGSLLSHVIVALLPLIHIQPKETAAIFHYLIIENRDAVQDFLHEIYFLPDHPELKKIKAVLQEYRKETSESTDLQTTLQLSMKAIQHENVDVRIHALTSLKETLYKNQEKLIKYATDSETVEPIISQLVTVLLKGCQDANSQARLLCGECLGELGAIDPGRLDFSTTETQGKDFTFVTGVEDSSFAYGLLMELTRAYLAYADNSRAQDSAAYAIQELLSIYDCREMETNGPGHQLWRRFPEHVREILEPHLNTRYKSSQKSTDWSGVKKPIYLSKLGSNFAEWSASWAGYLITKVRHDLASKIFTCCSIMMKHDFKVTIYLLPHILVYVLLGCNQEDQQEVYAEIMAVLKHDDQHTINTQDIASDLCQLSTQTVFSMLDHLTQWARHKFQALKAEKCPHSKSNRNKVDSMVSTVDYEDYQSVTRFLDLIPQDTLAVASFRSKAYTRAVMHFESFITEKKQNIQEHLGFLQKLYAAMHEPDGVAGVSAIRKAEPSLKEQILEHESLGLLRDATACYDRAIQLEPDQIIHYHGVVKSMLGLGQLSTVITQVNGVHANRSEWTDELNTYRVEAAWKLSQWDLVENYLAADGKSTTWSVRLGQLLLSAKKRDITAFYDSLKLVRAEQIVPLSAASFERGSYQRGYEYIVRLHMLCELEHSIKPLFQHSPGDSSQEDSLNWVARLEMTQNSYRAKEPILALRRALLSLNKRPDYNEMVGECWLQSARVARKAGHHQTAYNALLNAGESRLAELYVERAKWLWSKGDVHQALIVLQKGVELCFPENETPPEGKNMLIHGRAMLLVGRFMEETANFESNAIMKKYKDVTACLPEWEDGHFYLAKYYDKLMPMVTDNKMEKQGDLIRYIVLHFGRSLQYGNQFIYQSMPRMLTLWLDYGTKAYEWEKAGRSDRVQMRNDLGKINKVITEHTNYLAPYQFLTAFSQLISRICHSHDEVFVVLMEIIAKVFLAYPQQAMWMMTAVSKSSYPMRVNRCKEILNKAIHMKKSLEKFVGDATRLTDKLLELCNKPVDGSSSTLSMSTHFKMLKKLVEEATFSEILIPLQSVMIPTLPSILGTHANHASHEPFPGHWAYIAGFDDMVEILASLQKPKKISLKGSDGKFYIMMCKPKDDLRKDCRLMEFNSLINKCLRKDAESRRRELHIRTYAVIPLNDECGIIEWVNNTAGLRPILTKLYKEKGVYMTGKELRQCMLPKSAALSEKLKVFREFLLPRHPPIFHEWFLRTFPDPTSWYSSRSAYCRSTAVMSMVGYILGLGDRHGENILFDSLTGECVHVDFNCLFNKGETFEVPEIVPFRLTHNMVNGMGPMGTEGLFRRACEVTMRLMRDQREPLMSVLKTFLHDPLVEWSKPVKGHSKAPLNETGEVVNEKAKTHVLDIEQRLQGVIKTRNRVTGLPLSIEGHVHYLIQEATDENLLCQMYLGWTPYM

Compound	IC50 [1] [nM]	IC50 [2] [nM]	solubility thermodynamic [3] [µM]	Papp B→A at 10 µM [4] [×10⁻⁶ cm/s]	Papp A→B at 10 µM [18] [×10⁻⁶ cm/s]	clearance [19] [mL/min/kg]	bioavailability [22] [%]	other results
C[C@@H]1COCCN1c1nc(-c2cnc(N)nc2)cc2c1ncn2CS(C)(=O)=O	6							
c1cc(-c2cc3nccn3c(N3CCOCC3)n2)c2cc[nH]c2c1	96	> 10000	56 (≈ 17.9 µg/mL)					
C[C@@H]1COCCN1c1nc(-c2cncc3[nH]ccc23)cc2c1ncn2[C@@H](C)S(C)(=O)=O	0.2		> 770	37	2	114		IC50 [5]: > 40000 nM; inhibition [6]: inactive; IC50 [7]: > 40000 nM; inhibition [8]: inactive; IC50 [9]: > 40000 nM; inhibition (INH) [10]: tde; inhibition (INH) [11]: tde; inhibition [12]: inactive; inhibition [13]: inactive; inhibition [14]: inactive; IC50 [15]: > 40000 nM; IC50 [16]: > 4600 nM; inhibition (INH) [17]: tde; IC50 [20]: 80 nM; inhibition [21]: inactive
O=C(NC1CC1)c1cn2c(N3CCOCC3)nc(-c3cccc4[nH]ccc34)cc2n1	39							
CS(=O)(=O)Cn1cnc2c(N3C4CCC3COC4)nc(-c3cncc4[nH]ccc34)cc21	34							
CS(=O)(=O)Cn1cnc2c(N3C4CCC3COC4)nc(-c3cnc(N)nc3)cc21	190							
C[C@@H]1COCCN1c1nc(-c2cccc3[nH]ccc23)cc2nccn12	95	> 10000						
C[C@@H]1COCCN1c1nc(-c2cncc3[nH]ccc23)cc2c1ncn2C						49	18	Vd [23]: 2.3 L/kg; IC50 [16]: 7500 nM; IC50 [20]: 84 nM
C[C@@H]1COCCN1c1nc(-c2nncc3[nH]ccc23)cc2c1ncn2C	0.5		> 2400	38	3.6	34	7.5	IC50 [5]: > 24000 nM; IC50 [24]: 15000 nM; IC50 [25]: > 30000 nM; IC50 [7]: > 24000 nM; Vd [23]: 1.8 L/kg; IC50 [9]: > 24000 nM; IC50 [26]: > 25000 nM; IC50 [27]: 350 nM; IC50 [15]: > 24000 nM; IC50 [16]: > 13000 nM; half-life [28]: 2 h
c1cc(-c2cc3c(ncn3CC3CC3)c(N3CCOCC3)n2)c2cc[nH]c2c1	26	> 10000						
CS(=O)(=O)Cn1cnc2c(N3CCOCC3)nc(-c3cccc4[nH]ccc34)cc21	5	> 10000	193 (≈ 79.4 µg/mL)	58	14	14	96	CLint scaled [29]: 31 mL/min/kg; CLint scaled [30]: 6 mL/min/kg; CLint scaled [31]: 30 mL/min/kg; EC50 [20]: 3300 nM
C[C@@H]1COCCN1c1nc(-c2cccc3[nH]ccc23)cc2c1ncn2CS(C)(=O)=O	1							EC50 [20]: 570 nM
C[C@@H]1COCCN1c1nc(-c2c(F)ncc3[nH]ccc23)cc2c1ncn2C	0.1		> 2300	38	38	20	66	Vd [23]: 1.2 L/kg; IC50 [20]: 96 nM
